Measured values from ChEMBL document CHEMBL4602728, “6-Amino[1,2,5]oxadiazolo[3,4-b]pyrazin-5-ol Derivatives as Efficacious Mitochondrial Uncouplers in STAM Mouse Model of Nonalcoholic Steatohepatitis” (J Med Chem, 2020).
Calls of active or inactive are those of the source.

Columns and labels:
[1] = Toxicity in C57BL/6 mouse model of streptozotocin-induced nonalcoholic steatohepatitis assessed as decrease in food consumption per cage at 10 mg/kg/day, po formulated into HFD administered for 21 days measured during compound dosing relative to control; format: organism-based; set-up: scale not given: the % may be the effect or the level left; settings: in vivo, 504 h
Mus musculus [2] = experiment: (§1) Anti-hepatosteatosis activity in C57BL/6 mouse model of streptozotocin-induced nonalcoholic steatohepatitis assessed as fibrosis score at 10 mg/kg/day, po administered for 21 days formulated into HFD measured post-last dose by Picro-Sirius red staining based histopathological analysis (reference value: 0.91 +/- 0.09 %); format: functional
[3] = Toxicity in C57BL/6 mouse model of streptozotocin-induced nonalcoholic steatohepatitis assessed as effect on body weight at 10 mg/kg/day, po formulated into HFD administered for 21 days measured during compound dosing; format: organism-based; settings: in vivo, 504 h
[4] = Toxicity in C57BL/6 mouse model of streptozotocin-induced nonalcoholic steatohepatitis assessed as effect on liver weight at 10 mg/kg/day, po formulated into HFD administered for 21 days measured during compound dosing; format: organism-based; settings: in vivo, 504 h
Mus musculus [5] = experiment: Anti-hepatosteatosis activity in C57BL/6 mouse model of streptozotocin-induced nonalcoholic steatohepatitis assessed as reduction in liver triglyceride level at 10 mg/kg/day, po administered for 21 days formulated into HFD measured post-last dose by triglyceride E test based assay; format: functional, organism-based
[6] = Toxicity in C57BL/6 mouse model of streptozotocin-induced nonalcoholic steatohepatitis assessed as increase in plasma cholesterol level at 25 mg/kg/day, po formulated into HFD administered for 21 days measured post last dose by […] reagent based colorimetric method; format: organism-based; settings: in vivo, 504 h
Procedure, shortened: (§2)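 Cholesterol was measured in day-21 nonfasting plasma of STAM male mice on 25 mg kg−1 d−1 drug in high-fat diet. The colorimetric assay used Infinity cholesterol reagent at 37 °C for 5–20 min, reading absorbance at 500 nm minus 660 nm background. Values were interpolated from a cholesterol standard curve. n = 8; Kruskal–Wallis test.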

Mus musculus [7] = experiment: Anti-hepatosteatosis activity in C57BL/6 mouse model of streptozotocin-induced nonalcoholic steatohepatitis assessed as reduction in ALT level at 10 mg/kg/day, po administered for 21 days formulated into HFD measured post-last dose; format: functional, organism-based
[8] = Toxicity in C57BL/6 mouse model of streptozotocin-induced nonalcoholic steatohepatitis assessed as change in plasma AST level at 10 mg/kg/day, po formulated into HFD administered for 21 days measured post last dose; format: organism-based; settings: in vivo, 504 h
[9] = Induction of mitochondrial uncoupling in rat L6 cells assessed as increase in oxygen consumption rate incubated for 90 mins by Seahorse XF analyzer based assay; format: mitochondria, Mitochondria
[10] = Toxicity in C57BL/6 mouse assessed as increase in body temperature at 5 to 50 mg/kg, po measured upto 4 hrs by rectal probe thermometry; format: organism-based; settings: in vivo
Procedure, shortened: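 Male C57BL/6 mice received a single oral gavage of vehicle or compound at 5, 20 or 50 mg/kg. The vehicle was methylcellulose, Tween 80 and DMSO. Core body temperature was taken with a rectal probe thermometer at set time points. n = 3; two-way repeated measures ANOVA.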

[11] = Cmax in C57BL/6 mouse at 10 mg/kg, po administered via gavage by LC/MS-MS analysis; format: ADME, organism-based; set-up: dose 10 mg/kg, route oral; settings: in vivo
Procedure, shortened: (§3)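 Male C57BL/6 mice aged 9–12 weeks received a single 10 mg/kg oral gavage bolus. The vehicle was methylcellulose 90–91%, Tween 80 2–3% and DMSO 6–8% (v/v). Tail-tip blood was drawn into heparinized capillaries and spun at 2000g for 10 min. Plasma was extracted with acetonitrile:methanol (9:1) and quantified by LC–MS/MS against spiked plasma standards (1–100 ng). n = 3.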

[12] = Half life in C57BL/6 mouse at 10 mg/kg, po administered via gavage by LC/MS-MS analysis; format: ADME, organism-based; settings: in vivo; procedure, shortened: as §3
[13] = Drug distribution in C57BL/6 mouse liver at 10 mg/kg, po administered via gavage measured after 1 hr by LC/MS-MS analysis; format: ADME, organism-based; settings: read-out: Drug uptake
Procedure, shortened: (§4)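 Male C57BL/6 mice received a single 10 mg/kg oral gavage and were euthanized by cervical dislocation at 1 h. Tissues were rinsed in PBS, snap-frozen, pulverized in liquid nitrogen and homogenized, then spun at 10 000g for 10 min. Supernatants were extracted with acetonitrile:methanol (9:1) and quantified by LC–MS/MS against spiked standards. n = 3.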

[14] = Drug distribution in C57BL/6 mouse kidney at 10 mg/kg, po administered via gavage measured after 1 hr by LC/MS-MS analysis; format: ADME, organism-based; settings: read-out: Drug uptake; procedure, shortened: as §4
[15] = Solubility of compound in PBS at pH 7.4; format: physicochemical; settings: buffer
[16] = target: Voltage-gated inwardly rectifying potassium channel KCNH2 (Homo sapiens, UniProt Q12809); experiment: Inhibition of human ERG by Qpatch method
Voltage-gated inwardly rectifying potassium channel KCNH2, sequence (Q12809 whole entry): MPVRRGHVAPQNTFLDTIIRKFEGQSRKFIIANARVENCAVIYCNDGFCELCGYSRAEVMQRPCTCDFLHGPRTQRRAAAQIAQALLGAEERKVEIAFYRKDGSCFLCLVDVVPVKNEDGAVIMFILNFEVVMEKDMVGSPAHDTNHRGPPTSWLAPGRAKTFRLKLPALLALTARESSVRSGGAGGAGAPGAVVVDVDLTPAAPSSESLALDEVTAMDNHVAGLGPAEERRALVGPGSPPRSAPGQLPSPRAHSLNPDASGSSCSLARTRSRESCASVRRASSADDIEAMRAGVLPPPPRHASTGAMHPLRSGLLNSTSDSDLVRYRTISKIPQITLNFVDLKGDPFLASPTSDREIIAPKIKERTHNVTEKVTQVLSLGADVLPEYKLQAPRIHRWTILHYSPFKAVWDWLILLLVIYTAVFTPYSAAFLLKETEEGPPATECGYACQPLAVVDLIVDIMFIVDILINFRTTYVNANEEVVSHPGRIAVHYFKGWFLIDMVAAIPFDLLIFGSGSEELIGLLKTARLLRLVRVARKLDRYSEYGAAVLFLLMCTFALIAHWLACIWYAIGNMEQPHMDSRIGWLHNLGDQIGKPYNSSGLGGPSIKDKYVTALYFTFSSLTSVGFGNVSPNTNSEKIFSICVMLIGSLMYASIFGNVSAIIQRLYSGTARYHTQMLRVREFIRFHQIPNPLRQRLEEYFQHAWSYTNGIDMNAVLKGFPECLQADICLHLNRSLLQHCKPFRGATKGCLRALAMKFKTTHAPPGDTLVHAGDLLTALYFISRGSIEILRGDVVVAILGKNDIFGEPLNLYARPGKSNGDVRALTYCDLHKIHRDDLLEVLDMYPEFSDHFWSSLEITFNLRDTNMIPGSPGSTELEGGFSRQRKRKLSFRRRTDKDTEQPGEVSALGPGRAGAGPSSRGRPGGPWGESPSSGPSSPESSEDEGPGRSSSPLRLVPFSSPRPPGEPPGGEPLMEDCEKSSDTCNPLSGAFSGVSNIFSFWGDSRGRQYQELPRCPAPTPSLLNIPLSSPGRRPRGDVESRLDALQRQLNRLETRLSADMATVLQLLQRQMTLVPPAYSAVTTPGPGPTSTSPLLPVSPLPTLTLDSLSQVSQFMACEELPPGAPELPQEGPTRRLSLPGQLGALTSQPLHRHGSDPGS

[17] = Toxicity in C57BL/6 mouse model of streptozotocin-induced nonalcoholic steatohepatitis assessed as effect on food consumption per cage at 25 mg/kg/day, po formulated into HFD administered for 21 days measured during compound dosing (reference value: 318 +/- 13 g); format: organism-based; settings: in vivo, 504 h
Mus musculus [18] = experiment: as §1, with “25” for “10”; format: functional
Mus musculus [19] = experiment: Anti-hepatosteatosis activity in C57BL/6 mouse model of streptozotocin-induced nonalcoholic steatohepatitis assessed as reduction in steatosis score at 25 mg/kg/day, po administered for 21 days formulated into HFD measured post-last dose by […] based histopathological analysis; format: functional, organism-based
Procedure, shortened: (§5)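 Liver tissue came from STAM male mice fed drug-containing high-fat diet at 25 mg kg−1 d−1 for 21 days from 6 weeks of age. Pieces of the left lateral lobe were Bouin-fixed and paraffin-embedded, then H&E-stained. A pathologist scored steatosis, inflammation and ballooning using the Kleiner NAFLD activity score criteria. n = 8 per group; Kruskal–Wallis test.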

Mus musculus [20] = experiment: Anti-hepatosteatosis activity in C57BL/6 mouse model of streptozotocin-induced nonalcoholic steatohepatitis assessed as reduction in inflammation score at 25 mg/kg/day, po administered for 21 days formulated into HFD measured post-last dose by […] based histopathological analysis; format: functional, organism-based; procedure, shortened: as §5
Mus musculus [21] = experiment: Anti-hepatosteatosis activity in C57BL/6 mouse model of streptozotocin-induced nonalcoholic steatohepatitis assessed as reduction in ballooning score at 25 mg/kg/day, po administered for 21 days formulated into HFD measured post-last dose by […] based histopathological analysis; format: functional, organism-based; procedure, shortened: as §5
[22] = Toxicity in C57BL/6 mouse model of streptozotocin-induced nonalcoholic steatohepatitis assessed as effect on body weight at 25 mg/kg/day, po formulated into HFD administered for 21 days measured during compound dosing; format: organism-based; settings: in vivo, 504 h
Procedure, shortened: (§6)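 STAM male mice received the compound premixed in high-fat diet for 21 days from 6 weeks of age, at 25 mg kg−1 d−1. Body weight was recorded, and livers were weighed after sacrifice at 9 weeks of age. n = 8 per group; Kruskal–Wallis test.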

[23] = Toxicity in C57BL/6 mouse model of streptozotocin-induced nonalcoholic steatohepatitis assessed as effect on liver weight at 25 mg/kg/day, po formulated into HFD administered for 21 days measured during compound dosing; format: organism-based; settings: in vivo, 504 h; procedure, shortened: as §6
Mus musculus [24] = experiment: Anti-hepatosteatosis activity in C57BL/6 mouse model of streptozotocin-induced nonalcoholic steatohepatitis assessed as reduction in liver triglyceride level at 25 mg/kg/day, po administered for 21 days formulated into HFD measured post-last dose by triglyceride E test based assay; format: functional, organism-based
Procedure, shortened: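 STAM male mice received 25 mg kg−1 d−1 in high-fat diet for 21 days and were killed at 9 weeks of age. The right liver lobe was snap-frozen. Total lipids were extracted by Folch's method, with homogenization in chloroform–methanol (2:1, v/v) and overnight incubation at room temperature. n = 8 per group; one-way ANOVA.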

[25] = Toxicity in C57BL/6 mouse model of streptozotocin-induced nonalcoholic steatohepatitis assessed as effect on plasma triglyceride level at 25 mg/kg/day, po formulated into HFD administered for 21 days measured post last dose by GPO reagent based colorimetric method; format: organism-based; settings: in vivo, 504 h
Procedure, shortened: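 Plasma triglyceride was measured in day-21 nonfasting plasma from STAM male mice given 25 mg kg−1 d−1 in high-fat diet. Samples were incubated with GPO reagent at 37 °C for 5–20 min until absorbance at 500 nm stabilized. Values were interpolated from a glycerol standard curve. n = 8; Kruskal–Wallis test.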

[26] = Toxicity in C57BL/6 mouse model of streptozotocin-induced nonalcoholic steatohepatitis assessed as effect on plasma cholesterol level at 25 mg/kg/day, po formulated into HFD administered for 21 days measured post last dose by […] reagent based colorimetric method; format: organism-based; settings: in vivo, 504 h; procedure, shortened: as §2
[27] = Toxicity in C57BL/6 mouse model of streptozotocin-induced nonalcoholic steatohepatitis assessed as effect on plasma glucose level at 25 mg/kg/day, po formulated into HFD administered for 21 days measured post last dose by […]; format: organism-based; settings: in vivo, 504 h
Procedure, shortened: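 Nonfasting whole-blood glucose was read with a glucose meter at sacrifice (day 21) in STAM male mice dosed at 25 mg kg−1 d−1 via high-fat diet. Readings above 900 mg/dL were recorded as 900 mg/dL. n = 8; one-way ANOVA.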

Mus musculus [28] = experiment: Anti-hepatosteatosis activity in C57BL/6 mouse model of streptozotocin-induced nonalcoholic steatohepatitis assessed as reduction in ALT level at 25 mg/kg/day, po administered for 21 days formulated into HFD measured post-last dose; format: functional, organism-based
Procedure, shortened: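 STAM male mice were dosed with compound premixed into high-fat diet (57 kcal % fat) from 6 weeks of age for 21 days, at 25 mg kg−1 d−1. They were sacrificed at 9 weeks of age by cardiac puncture under isoflurane. Nonfasting heparinized blood was spun at 1000g for 15 min at 4 °C, and plasma ALT was read on a dry-chemistry analyzer. n = 8 male mice per group; mean ± SEM.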

[29] = Toxicity in C57BL/6 mouse model of streptozotocin-induced nonalcoholic steatohepatitis assessed as change in plasma AST level at 25 mg/kg/day, po formulated into HFD administered for 21 days measured post last dose; format: organism-based; settings: in vivo, 504 h
Procedure, shortened: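 Plasma was taken at day 21 from STAM mice fed drug in high-fat diet at 25 mg kg−1 d−1. AST activity was read with Infinity AST reagent at 37 °C, measuring absorbance at 340 nm every minute for 20 min. U/L was calculated from ΔA/min times a factor based on the NADH molar absorption coefficient, sample volume and path length. n = 8; one-way ANOVA.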

For `CCCc1nc2c(C)cc(-c3nc4ccccc4n3C)cc2n1Cc1ccc(-c2ccccc2C(=O)O)cc1`, the Activity [1] was 9%, the Activity (Mus musculus [2]) was 0.6% and the Activity [3] was “Toxic”. The Activity [4] was “Toxic”, the Activity (Mus musculus [5]) was “Active” and the Activity [6] was “Toxic”. The Activity (Mus musculus [7]) was “Active” and the Activity [8] was “Non-Toxic”.
With `Oc1nc2nonc2nc1Nc1ccc(OC(F)(F)F)cc1` the EC50 [9] was 4.3 µM, the Activity [10] was “Non-Toxic” and the Cmax [11] was 80.9 µM. For the same compound, the half-life [12] was 5.7 h, the concentration at 1 h [13] was 15800 ng/g and the concentration at 1 h [14] was 9200 ng/g. For the same compound, the solubility [15] was over 500 µM, the “inhibition (INH)” value [16] was “Not Active” and the Activity [17] was 331 g. For the same compound, the Activity (Mus musculus [18]) was 0.62%, the Activity (Mus musculus [19]) was “Active” and the Activity (Mus musculus [20]) was “Active”. The Activity (Mus musculus [21]) was “Active”, the Activity [22] was “Non-Toxic” and the Activity [23] was “Non-Toxic”. For the same compound, the Activity (Mus musculus [24]) was “Active”, the Activity [25] was “Non-Toxic” and the Activity [26] was “Non-Toxic”. For the same compound, the Activity [27] was “Non-Toxic”, the Activity (Mus musculus [28]) was “Active” and the Activity [29] was “Non-Toxic”.
